Results on eight compounds are retold here after ChEMBL document CHEMBL1153264, “(1,2,3-Triazol-4-yl)benzenamines: synthesis and activity against VEGF receptors 1 and 2” (Bioorg Med Chem Lett, 2009).

Structures are written as SMILES.

The nature of assay [1]: Inhibition of PKA at 10 uM.
Assay [2] has as its target Macrophage-stimulating protein receptor (Homo sapiens) (UniProt Q04912). The assay is described as follows: Inhibition of Ron at 10 uM.
Assay [3] addresses Cyclin-dependent kinase 1 (Homo sapiens) (UniProt P06493). The experiment in a line: Inhibition of Cdk1 at 10 uM.
The target of assay [4] is Hepatocyte growth factor receptor (Homo sapiens) (UniProt P08581). The experiment in a line: Inhibition of c-Met at 10 uM.
In assay [5] the target is Insulin-like growth factor 1 receptor (Homo sapiens) (UniProt P08069). The experiment in a line: Inhibition of IGF1R at 10 uM.
Sequence of Insulin-like growth factor 1 receptor (Homo sapiens) (P08069 31-736 limits assumed): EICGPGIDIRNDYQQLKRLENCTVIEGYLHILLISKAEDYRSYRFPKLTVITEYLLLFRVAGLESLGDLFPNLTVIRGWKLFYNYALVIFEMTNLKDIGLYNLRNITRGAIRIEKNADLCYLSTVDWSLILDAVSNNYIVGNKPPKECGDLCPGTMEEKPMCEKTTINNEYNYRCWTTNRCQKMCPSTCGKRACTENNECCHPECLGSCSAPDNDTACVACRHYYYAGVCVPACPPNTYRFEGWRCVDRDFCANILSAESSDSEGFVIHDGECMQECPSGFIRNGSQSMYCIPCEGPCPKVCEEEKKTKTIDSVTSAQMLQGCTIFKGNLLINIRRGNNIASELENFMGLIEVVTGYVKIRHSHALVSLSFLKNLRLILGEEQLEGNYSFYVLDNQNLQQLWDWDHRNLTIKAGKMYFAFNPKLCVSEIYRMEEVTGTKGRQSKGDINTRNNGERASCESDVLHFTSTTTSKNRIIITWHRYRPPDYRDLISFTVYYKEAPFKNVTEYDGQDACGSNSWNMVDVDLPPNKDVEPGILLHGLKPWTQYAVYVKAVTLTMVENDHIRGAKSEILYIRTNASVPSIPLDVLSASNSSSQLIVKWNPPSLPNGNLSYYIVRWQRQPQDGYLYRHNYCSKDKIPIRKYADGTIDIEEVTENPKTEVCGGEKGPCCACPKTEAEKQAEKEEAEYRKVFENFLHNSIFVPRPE
Sequence of Insulin-like growth factor 1 receptor (Homo sapiens) (P08069 741-1367 limits assumed): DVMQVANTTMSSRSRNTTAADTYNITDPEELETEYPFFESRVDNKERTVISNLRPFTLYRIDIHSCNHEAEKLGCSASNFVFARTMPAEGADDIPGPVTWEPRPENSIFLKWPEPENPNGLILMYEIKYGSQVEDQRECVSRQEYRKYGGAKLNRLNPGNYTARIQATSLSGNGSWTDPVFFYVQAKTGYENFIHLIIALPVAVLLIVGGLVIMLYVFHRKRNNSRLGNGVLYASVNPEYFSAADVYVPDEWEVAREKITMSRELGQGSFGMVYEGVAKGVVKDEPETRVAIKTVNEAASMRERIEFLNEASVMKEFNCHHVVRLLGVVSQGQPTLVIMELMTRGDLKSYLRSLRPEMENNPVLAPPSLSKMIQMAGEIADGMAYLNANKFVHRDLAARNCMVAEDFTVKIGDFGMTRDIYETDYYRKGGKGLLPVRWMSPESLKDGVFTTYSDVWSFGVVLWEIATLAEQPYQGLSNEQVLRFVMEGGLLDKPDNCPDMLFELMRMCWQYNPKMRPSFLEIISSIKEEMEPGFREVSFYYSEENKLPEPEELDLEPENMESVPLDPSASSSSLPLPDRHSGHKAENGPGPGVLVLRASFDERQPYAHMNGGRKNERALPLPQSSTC
The target in assay [6] is Glycogen synthase kinase-3 beta (Homo sapiens) (UniProt P49841). The experiment in a line: Inhibition of GSK3-beta at 10 uM.
Sequence of Glycogen synthase kinase-3 beta (Homo sapiens) (P49841 whole entry, looked up): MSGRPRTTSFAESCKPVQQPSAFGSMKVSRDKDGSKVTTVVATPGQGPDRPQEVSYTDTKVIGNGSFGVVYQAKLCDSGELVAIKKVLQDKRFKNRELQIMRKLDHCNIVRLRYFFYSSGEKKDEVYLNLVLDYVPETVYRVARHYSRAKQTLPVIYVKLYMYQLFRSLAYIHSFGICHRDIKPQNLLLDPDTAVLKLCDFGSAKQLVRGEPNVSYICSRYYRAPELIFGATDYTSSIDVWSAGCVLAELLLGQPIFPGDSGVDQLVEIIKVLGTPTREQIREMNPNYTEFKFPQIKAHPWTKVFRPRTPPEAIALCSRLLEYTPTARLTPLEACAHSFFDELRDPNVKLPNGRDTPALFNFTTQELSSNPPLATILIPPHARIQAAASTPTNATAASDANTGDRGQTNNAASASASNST
Assay [7] has as its target T1, Aurora kinase A (Homo sapiens) (UniProt O14965).
T1 sequence (whole entry): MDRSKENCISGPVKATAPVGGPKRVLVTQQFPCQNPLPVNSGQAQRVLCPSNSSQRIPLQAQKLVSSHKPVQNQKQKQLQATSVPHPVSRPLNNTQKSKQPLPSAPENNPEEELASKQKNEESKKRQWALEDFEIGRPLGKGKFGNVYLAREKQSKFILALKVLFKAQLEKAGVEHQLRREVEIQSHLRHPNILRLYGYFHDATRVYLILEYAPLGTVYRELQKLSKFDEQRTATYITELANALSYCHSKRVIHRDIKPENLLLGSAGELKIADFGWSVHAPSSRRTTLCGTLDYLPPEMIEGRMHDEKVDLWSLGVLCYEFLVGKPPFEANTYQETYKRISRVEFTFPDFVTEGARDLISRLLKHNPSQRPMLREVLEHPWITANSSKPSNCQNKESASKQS
The assay is described as follows: Inhibition of Aurora A at 10 uM.

Assay [8] deals with Insulin receptor (Homo sapiens) (UniProt P06213). The assay is described as follows: Inhibition of IR at 10 uM.
The target in assay [9] is Epidermal growth factor receptor (Homo sapiens) (UniProt P00533). The assay is described as follows: Inhibition of EGFR at 10 uM.
Assay [10] is described as follows: Inhibition of Bcr-Abl T315 mutant at 10 uM.
In assay [11] the target is T2, Vascular endothelial growth factor receptor 2 (Homo sapiens, UniProt P35968). The experiment in a line: Inhibition of VEGFR2 by HTRF assay in presence of 2 uM ATP. In short, it runs like this:
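HTRF kinase assay with KDR enzyme (3–4 ng) and biotinylated pGAT substrate. ATP added to start, 45 min at RT. Stopped with EDTA/KF buffer plus Eu-cryptate anti-phosphotyrosine antibody, 2 h RT, then HTRF read. IC50 from 10-point log concentration curves, mean of at least two duplicate runs.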

Assay [12] has as its target Receptor-type tyrosine-protein kinase FLT3 (Homo sapiens) (UniProt P36888). The experiment in a line: Inhibition of Flt3 at 10 uM.
The target in assay [13] is Fibroblast growth factor receptor 1 (Homo sapiens) (UniProt P11362). The assay is described as follows: Inhibition of FGFR1 at 10 uM.
Sequence of Fibroblast growth factor receptor 1 (Homo sapiens) (P11362 22-822 limits assumed): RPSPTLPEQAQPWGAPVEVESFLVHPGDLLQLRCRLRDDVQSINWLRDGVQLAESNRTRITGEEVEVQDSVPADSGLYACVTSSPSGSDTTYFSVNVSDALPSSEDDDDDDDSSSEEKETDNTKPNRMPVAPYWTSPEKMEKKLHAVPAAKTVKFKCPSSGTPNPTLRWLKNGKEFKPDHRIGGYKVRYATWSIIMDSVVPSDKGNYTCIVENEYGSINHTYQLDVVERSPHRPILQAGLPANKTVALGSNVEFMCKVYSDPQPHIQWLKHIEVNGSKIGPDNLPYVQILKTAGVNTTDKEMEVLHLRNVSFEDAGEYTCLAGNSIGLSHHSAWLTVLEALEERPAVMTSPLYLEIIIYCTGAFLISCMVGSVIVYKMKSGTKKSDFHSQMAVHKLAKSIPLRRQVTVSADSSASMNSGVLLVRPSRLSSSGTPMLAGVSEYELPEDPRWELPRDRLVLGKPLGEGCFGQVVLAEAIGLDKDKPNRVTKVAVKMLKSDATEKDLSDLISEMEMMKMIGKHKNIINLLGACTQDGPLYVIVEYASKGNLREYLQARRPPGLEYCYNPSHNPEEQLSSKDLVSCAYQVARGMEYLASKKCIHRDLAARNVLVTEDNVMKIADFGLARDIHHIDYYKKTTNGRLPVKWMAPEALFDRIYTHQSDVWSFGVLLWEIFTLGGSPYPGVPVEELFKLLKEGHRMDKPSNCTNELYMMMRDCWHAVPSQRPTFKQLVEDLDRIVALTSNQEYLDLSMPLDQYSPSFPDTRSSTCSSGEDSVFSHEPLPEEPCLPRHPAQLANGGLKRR
The target of assay [14] is Vascular endothelial growth factor receptor 1 (Homo sapiens, UniProt P17948). The assay is described as follows: Inhibition of VEGFR1 by HTRF assay. (Time-resolved FRET reads energy transfer from a long-lived donor to a nearby acceptor.)
For assay [15], the target named is Receptor tyrosine-protein kinase erbB-2 (Homo sapiens) (UniProt P04626). The experiment in a line: Inhibition of ErbB2 at 10 uM.
For assay [16], the target named is Aurora kinase B (Homo sapiens) (UniProt Q96GD4). The assay is described as follows: Inhibition of Aurora B at 10 uM.
Sequence of Aurora kinase B (Homo sapiens) (Q96GD4 whole entry): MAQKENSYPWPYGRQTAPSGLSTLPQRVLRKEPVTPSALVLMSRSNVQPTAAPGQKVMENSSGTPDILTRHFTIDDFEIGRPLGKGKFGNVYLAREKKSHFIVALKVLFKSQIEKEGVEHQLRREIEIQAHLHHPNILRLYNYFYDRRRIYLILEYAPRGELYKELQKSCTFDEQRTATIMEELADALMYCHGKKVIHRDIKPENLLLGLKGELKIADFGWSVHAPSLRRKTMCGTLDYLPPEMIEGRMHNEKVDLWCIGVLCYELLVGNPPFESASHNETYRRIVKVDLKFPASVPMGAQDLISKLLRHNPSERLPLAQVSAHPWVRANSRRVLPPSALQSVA
The target of assay [17] is T2, Vascular endothelial growth factor receptor 2. The experiment in a line: Inhibition of VEGF-induced phosphorylation of VEGFR2 by cell-based ELISA.
Assay [18] deals with Bcr/Abl fusion protein (Homo sapiens) (UniProt P00519+P11274). The experiment in a line: Inhibition of Bcr-Abl at 10 uM. It counts as protein assay.
The target of assay [19] is Proto-oncogene tyrosine-protein kinase Src (Homo sapiens) (UniProt P12931). The assay is described as follows: Inhibition of Src at 10 uM.
The target of assay [20] is Serine/threonine-protein kinase PLK1 (Homo sapiens) (UniProt P53350). The assay is described as follows: Inhibition of Plk1 at 10 uM.
The target in assay [21] is Cyclin-dependent kinase 2 (Homo sapiens) (UniProt P24941). The experiment in a line: Inhibition of Cdk2 at 10 uM.

Sequence of Macrophage-stimulating protein receptor (Homo sapiens) (Q04912 25-304 limits assumed): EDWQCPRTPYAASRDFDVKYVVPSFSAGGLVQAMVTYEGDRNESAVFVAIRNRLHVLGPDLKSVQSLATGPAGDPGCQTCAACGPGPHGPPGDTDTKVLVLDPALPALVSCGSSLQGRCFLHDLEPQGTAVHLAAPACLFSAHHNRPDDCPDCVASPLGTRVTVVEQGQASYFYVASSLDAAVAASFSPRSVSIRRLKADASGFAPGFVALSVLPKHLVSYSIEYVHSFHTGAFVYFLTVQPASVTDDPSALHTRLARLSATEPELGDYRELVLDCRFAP
Sequence of Macrophage-stimulating protein receptor (Homo sapiens) (Q04912 310-1400 limits assumed): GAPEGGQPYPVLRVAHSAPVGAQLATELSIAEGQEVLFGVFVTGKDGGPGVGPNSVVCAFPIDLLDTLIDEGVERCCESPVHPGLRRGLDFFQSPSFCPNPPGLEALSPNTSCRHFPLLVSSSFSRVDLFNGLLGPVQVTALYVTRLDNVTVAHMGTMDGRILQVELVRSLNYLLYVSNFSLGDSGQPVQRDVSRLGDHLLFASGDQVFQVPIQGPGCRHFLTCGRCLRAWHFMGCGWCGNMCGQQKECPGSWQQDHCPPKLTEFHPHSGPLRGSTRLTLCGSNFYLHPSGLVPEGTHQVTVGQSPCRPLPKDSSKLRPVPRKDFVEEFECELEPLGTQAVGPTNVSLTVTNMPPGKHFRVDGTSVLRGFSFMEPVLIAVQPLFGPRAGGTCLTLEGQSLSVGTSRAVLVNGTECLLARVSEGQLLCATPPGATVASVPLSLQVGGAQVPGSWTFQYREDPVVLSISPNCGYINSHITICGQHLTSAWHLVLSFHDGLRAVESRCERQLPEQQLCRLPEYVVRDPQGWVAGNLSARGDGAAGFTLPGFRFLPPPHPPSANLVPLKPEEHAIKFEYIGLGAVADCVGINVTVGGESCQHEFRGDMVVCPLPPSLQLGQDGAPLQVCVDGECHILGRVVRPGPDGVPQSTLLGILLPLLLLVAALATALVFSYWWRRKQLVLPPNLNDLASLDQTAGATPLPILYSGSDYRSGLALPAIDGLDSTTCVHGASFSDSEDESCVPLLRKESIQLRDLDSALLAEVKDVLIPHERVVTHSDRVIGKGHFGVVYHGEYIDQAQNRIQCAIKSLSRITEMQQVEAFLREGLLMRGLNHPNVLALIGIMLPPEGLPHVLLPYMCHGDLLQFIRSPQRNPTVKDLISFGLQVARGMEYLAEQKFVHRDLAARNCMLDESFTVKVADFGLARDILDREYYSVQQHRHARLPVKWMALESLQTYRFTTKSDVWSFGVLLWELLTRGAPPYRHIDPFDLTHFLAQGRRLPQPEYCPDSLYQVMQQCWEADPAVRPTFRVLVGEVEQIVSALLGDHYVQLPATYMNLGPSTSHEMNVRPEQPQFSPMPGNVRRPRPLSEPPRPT
Sequence of Cyclin-dependent kinase 1 (Homo sapiens) (P06493 whole entry, looked up): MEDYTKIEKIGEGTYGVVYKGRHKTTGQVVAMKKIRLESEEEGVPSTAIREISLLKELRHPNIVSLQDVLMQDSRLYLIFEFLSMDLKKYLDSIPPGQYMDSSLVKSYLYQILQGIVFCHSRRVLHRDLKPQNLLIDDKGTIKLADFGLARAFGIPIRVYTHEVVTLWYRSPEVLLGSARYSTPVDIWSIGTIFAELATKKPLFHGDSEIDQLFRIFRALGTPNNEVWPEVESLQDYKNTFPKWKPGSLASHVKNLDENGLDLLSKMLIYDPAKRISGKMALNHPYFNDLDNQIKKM

As to `CC(C)(C)c1ccc(-n2cc(-c3ccccc3NCc3ccncc3)nn2)cc1`, the inhibition in [1], in assay [2], in [3], in [4], in assay [5] and in assay [6] was under 30% in each case. Moreover, the inhibition in assay [7], in assay [8], in assay [9], in assay [10], in assay [12] and in [13] was under 30% each time. Further, the inhibition in [15], in [16], in [18], in assay [19], in assay [20] and in [21] was under 30% in each case. Further, the figures for the half-inhibitory concentration (IC50) in assay [11], in assay [14] and in [17] were 610 nM, 530 nM and 1630 nM, respectively.

For `FC(F)(F)c1cccc(-n2cc(-c3ccccc3NCc3ccc4c(c3)OCO4)nn2)c1`, the inhibition in [1], in assay [2], in [3], in [4], in assay [5] and in assay [6] was under 30% in each case. The inhibition in assay [7], in [8], in [9], in assay [10], in [12] and in assay [13] was under 30% each time. Also, the inhibition in [15], in [16], in assay [18], in assay [19], in assay [20] and in assay [21] was under 30% throughout. The concentration for half-maximal inhibition (IC50) in [11], in assay [14] and in assay [17] was over 10000 nM each time.

As to `FC(F)(F)Oc1cccc(-n2cc(-c3ccccc3NCc3ccncc3)nn2)c1`, the inhibition in [1], in [2], in [3], in assay [4], in assay [5] and in assay [6] was under 30% each time. The inhibition in [7], in assay [8], in [9], in [10], in assay [12] and in assay [13] was under 30% in each case. The inhibition in assay [15], in assay [16], in assay [18], in assay [19], in [20] and in [21] was under 30% in each case. Further, the half-maximal inhibitory concentration (IC50) (commonly the concentration needed to halve the response being measured) in assay [11] was 66 nM; in assay [14] it was 72 nM; in [17] it was 85 nM.

As for `FC(F)(F)c1ccc(-n2cc(-c3ccccc3NCc3ccncc3)nn2)cc1`, the inhibition in assay [1], in assay [2], in [3], in assay [4], in [5] and in assay [6] was under 30% in each case. Moreover, the inhibition in assay [7], in [8], in assay [9], in assay [10], in assay [12] and in assay [13] was under 30% in each case. The inhibition in assay [15], in assay [16], in [18], in assay [19], in assay [20] and in assay [21] was under 30% each time. For the same compound, the 50% inhibitory concentration (IC50) in [11] was 590 nM; in [14], 660 nM; in [17] it was 1920 nM.

As to `FC(F)(F)c1cc(-n2cc(-c3ccccc3NCc3ccncc3)nn2)ccc1Cl`, the inhibition in [1], in assay [2], in assay [3], in [4], in [5] and in assay [6] was under 30% each time. Besides, the inhibition in assay [7], in assay [8], in [9], in assay [10], in assay [12] and in [13] was under 30% in each case. Also, the inhibition in [15], in [16], in assay [18], in assay [19], in [20] and in assay [21] was under 30% in each case. In addition, the IC50 was 440 nM in assay [11], 510 nM in assay [14] and 780 nM in assay [17].

Regarding `Cc1ccc(-n2cc(-c3ccccc3NCc3ccncc3)nn2)cc1C(F)(F)F`, the inhibition in assay [1], in assay [2], in assay [3], in assay [4], in assay [5] and in assay [6] was under 30% in each case. In addition, the inhibition in assay [7], in assay [8], in [9], in [10], in [12] and in assay [13] was under 30% in each case. Moreover, the inhibition in assay [15], in assay [16], in assay [18], in assay [19], in [20] and in assay [21] was under 30% in each case. Further, the IC50 in assay [11] is 140 nM; in assay [14] it was 110 nM; in assay [17], 180 nM.

As to `Clc1cccc(-n2cc(-c3ccccc3NCc3cccnc3)nn2)c1`, the inhibition in assay [1], in assay [2], in assay [3], in assay [4], in [5] and in [6] was under 30% throughout. Moreover, the inhibition in [7], in [8], in [9], in assay [10], in assay [12] and in assay [13] was under 30% in each case. Moreover, the inhibition in assay [15], in assay [16], in assay [18], in [19], in assay [20] and in assay [21] was under 30% each time. The IC50 is 4230 nM in assay [11], over 10000 nM in assay [14] and over 10000 nM in assay [17].

As for `Clc1ccc(-n2cc(-c3ccccc3NCc3ccncc3)nn2)cc1`, the inhibition in assay [1], in assay [2], in assay [3], in [4], in assay [5] and in [6] was under 30% throughout. Besides, the inhibition in assay [7], in [8], in [9], in assay [10], in assay [12] and in [13] was under 30% throughout. In addition, the inhibition in assay [15], in assay [16], in assay [18], in [19], in assay [20] and in [21] was under 30% throughout. Besides, the 50% inhibitory concentration (IC50) in assay [11] was 390 nM; in assay [14] it was 130 nM; in assay [17] it was 270 nM.
